In brackets after ≈: the same amount, converted by molar mass. Activity calls are given as the source filed them. No cut-off for these calls is given here. Starred links: 1 amine or outer side, 2 acyl side, 3 side chain; linkers in the order of their positions; H or OH if unused. Non-standard residues stand in square brackets, D forms with d. Residues, ends and D or L forms follow the SMILES beside them. ξ: configuration not given here. *: point of attachment. Pheψ(R-CH(OH)CH2N)Pro = O=C([C@@H]1CCCN1C[C@@H](O)[C@H](Cc1ccccc1)N[*:1])[*:2]; Pheψ(R-CHOHCH2N)ξPro = O=C(C1CCCN1C[C@@H](O)[C@H](Cc1ccccc1)N[*:1])[*:2]; Phe(3-Ph) = N[C@@H](Cc1cccc(-c2ccccc2)c1)C(=O)O; Bip = N[C@@H](Cc1ccc(-c2ccccc2)cc1)C(=O)O; 2Nal = N[C@@H](Cc1ccc2ccccc2c1)C(=O)O; hPhe = N[C@@H](CCc1ccccc1)C(=O)O; Boc = CC(C)(C)OC(=O)*

In general, EC50 refers to the concentration that produces a half-maximal response. For orientation: Ki means a measure of affinity in units of concentration, obtained from inhibition or displacement. A high value points to weaker binding. In general, IC50 refers to the concentration that inhibits the measured activity by half. Read a high IC50 as weaker potency in that assay.

The subject of test [1] is CCRF-CEM. Briefly: Compound was evaluated for the inhibition of HIV infected CEM cells. The format is functional, Homo sapiens. A digest of the protocol: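 CEM (CD4+ lymphocyte line) cultures infected with HTLV-IIIb at MOI 0.1. Compound added 1 h before inoculation; peptides re-dosed days 2 and 5 post-infection. Virus-induced CPE quantitated at day 7 by formazan dye. Controls were untreated, infected and compound-only cells. EC50 for 50% CPE inhibition by linear regression. AZT positive control.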

Test [2] has as its target Human immunodeficiency virus type 1 protease (Human immunodeficiency virus 1, UniProt Q72874). Briefly: Binding affinity to HIV protease. In outline: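 Continuous fluorometric assay of HIV protease (6.2 nM enzyme) at pH 6.4 with substrate AntThrIleNlePhe(p-NO2)GlnArgNH2. Ki derived assuming pure competitive tight-binding inhibition, by nonlinear least-squares fit to Morrison's tight-binding equation.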

Test [3] has as its system Simian immunodeficiency virus. Briefly: Compound was evaluated for the inhibition of SIV induced syncytia formation. The format is functional, organism-based. In outline:
(§1)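 CEM×174 cells pretreated 30 min with serial 2-fold inhibitor dilutions, then infected with cell-free SIVmac251. Fresh inhibitor added at 48 h. CPE scored as multinucleated giant cell appearance after 7-day incubation. IC50 is the concentration giving 50% CPE inhibition versus infected controls. AZT positive control.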

Test [4] deals with CCRF-CEM. Briefly: Compound was evaluated at highest concentration (>10 uM) for the inhibition of HIV infected CEM cells; NA = not active. The note with it: Homo sapiens. The format is functional, cell-based. A digest of the protocol:
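CEM (CD4+ lymphocyte) cells infected with HTLV-IIIb at MOI 0.1; compound added 1 h before inoculation, with extra doses on days 2 and 5 for metabolically unstable compounds such as peptides. Virus-induced CPE read at day 7 by formazan dye.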

In test [5] the test system is Simian immunodeficiency virus. The experiment in a line: Compound was evaluated at highest concentration (>10 syncytia formation; NA = not active. The format is functional, organism-based. In outline:
as §1

`CC[C@H](C)[C@H](NC(=O)[C@@H]1CCCN1C[C@@H](O)[C@H](Cc1ccccc1)NC(=O)[C@H](CC(N)=O)NC(=O)OCc1ccccc1)C(=O)N[C@@H](Cc1ccccc1)C(=O)OC` yielded an EC50 in test [1] of 0.31 µg/mL (≈ 0.387 µM). This compound gave a Ki in test [2] of 1 nM. Besides, the IC50 in test [3] was determined as 4000 nM.
For the compound `CC[C@H](C)[C@H](NC(=O)C1CCCN1C[C@@H](O)[C@H](Cc1ccccc1)NC(=O)[C@H](CC(N)=O)NC(=O)OCc1ccccc1)C(=O)N[C@@H](Cc1ccccc1)C(=O)OC` (stereo partly drawn), in test [1], the EC50 is 0.6 µg/mL (≈ 0.749 µM). The inhibition constant Ki in test [2] was 1.7 nM. The compound also came in with an IC50 in test [3] of 8000 nM.
As for `CC[C@H](C)[C@H](NC(=O)C1CCCN1C[C@@H](O)[C@H](Cc1ccccc1)NC(=O)[C@H](CC(N)=O)NC(=O)c1ccc2ccccc2n1)C(=O)N[C@H](C(=O)OC)C(C)C` (stereo partly drawn), in test [2], the Ki came out at 2.5 nM.
`CC[C@H](C)[C@H](NC(=O)C1CCCN1C[C@@H](O)[C@H](Cc1ccccc1)NC(=O)[C@H](CC(N)=O)NC(=O)[C@H](Cc1c(I)cc(O)cc1I)NC(=O)OC(C)(C)C)C(=O)N[C@H](C(=O)OC)C(C)C` (stereo partly drawn) displayed a Ki in test [2] of 131 nM.
In test [1], `CC[C@H](C)[C@H](NC(=O)C1CCCN1C[C@@H](O)[C@H](Cc1ccccc1)NC(=O)[C@H](CC(N)=O)NC(=O)OCc1ccccc1)C(=O)N[C@@H](Cc1ccccc1)C(=O)NC` (stereo partly drawn) came in with an EC50 of 0.3 µg/mL (≈ 0.375 µM). The compound further yielded a Ki in test [2] of 1.5 nM. Further, the midpoint of inhibition in test [3], the IC50, lay at 4000 nM.
In test [2], `CC[C@H](C)[C@H](NC(=O)C1CCCN1C[C@@H](O)[C@H](Cc1ccccc1)NC(=O)[C@H](CC(N)=O)NC(=O)[C@H](Cc1cccc(-c2ccccc2)c1)NC(=O)OC(C)(C)C)C(=O)N[C@H](C(=O)OC)C(C)C` (stereo partly drawn) (Boc-[Phe(3-Ph)]N[Pheψ(R-CHOHCH2N)ξPro]IV-OMe) showed a Ki of 6.8 nM.
In turn, `CC[C@H](C)[C@H](NC(=O)C1CCCN1C[C@@H](O)[C@H](Cc1ccccc1)NC(=O)[C@H](CC(N)=O)NC(=O)[C@H](CC(C)C)NC(=O)[C@H](CO)NC(C)=O)C(=O)N[C@@H](Cc1ccccc1)C(=O)OC` (stereo partly drawn) (Ac-SLN[Pheψ(R-CHOHCH2N)ξPro]IF-OMe) had a Ki in test [2] of 0.67 nM.
Take `CC[C@H](C)[C@H](NC(=O)[C@@H]1CCCN1C[C@@H](O)[C@H](Cc1ccccc1)NC(=O)[C@H](CC(N)=O)NC(=O)c1ccc2ccccc2n1)C(=O)N[C@@H](Cc1ccccc1)C(=O)OC`: affinity in test [2] was put at a Ki of 0.1 nM.
`CC[C@H](C)[C@H](NC(=O)C1CCCN1C[C@@H](O)[C@H](Cc1ccccc1)NC(=O)[C@H](CC(N)=O)NC(=O)OC(C)(C)C)C(=O)N[C@H](C(=O)OC)C(C)C` (stereo partly drawn) displayed a Ki in test [2] of 440 nM.
Take `CC[C@H](C)[C@H](NC(=O)C1CCCN1C[C@@H](O)[C@H](Cc1ccccc1)NC(=O)[C@H](CC(N)=O)NC(=O)[C@H](CC(C)C)NC(C)=O)C(=O)N[C@H](C(=O)OC)C(C)C` (stereo partly drawn) (Ac-LN[Pheψ(R-CHOHCH2N)ξPro]IV-OMe): in test [2], the Ki is 4 nM.
`CC[C@H](C)[C@H](NC(=O)C1CCCN1C[C@@H](O)[C@H](Cc1ccccc1)NC(=O)[C@H](CC(N)=O)NC(=O)[C@H](CC(C)C)NC(=O)[C@H](CO)NC(C)=O)C(=O)N[C@@H](Cc1ccc2ccccc2c1)C(=O)OC` (stereo partly drawn) (Ac-SLN[Pheψ(R-CHOHCH2N)ξPro]I[2Nal]-OMe) had a Ki in test [2] of 5.1 nM. This Ki and that of the compound before are within 1.5-fold of each other.
Compound `CC[C@H](C)[C@H](NC(=O)C1CCCN1C[C@@H](O)[C@H](Cc1ccccc1)NC(=O)[C@H](CC(N)=O)NC(=O)c1ccc2ccccc2n1)C(=O)N[C@@H](Cc1ccccc1)C(=O)NC` (stereo partly drawn) yielded an EC50 in test [1] of 0.13 µg/mL (≈ 0.158 µM). The compound further displayed an inhibition constant (Ki) in test [2] of 0.8 nM. This compound also came in with an IC50 in test [3] of 4000 nM.
For `CC[C@H](C)[C@H](NC(=O)C1CCCN1C[C@@H](O)[C@H](Cc1ccccc1)NC(=O)[C@H](CC(N)=O)NC(=O)[C@H](CC(C)C)NC(=O)[C@H](CO)NC(C)=O)C(=O)N[C@H](C(=O)OC)C(C)C` (stereo partly drawn) (Ac-SLN[Pheψ(R-CHOHCH2N)ξPro]IV-OMe), the Inhibition result in test [4] is “inactive”. In test [2], this compound showed a Ki of 0.6 nM. Moreover, the half-maximal inhibitory concentration (IC50) result in test [5] is recorded as “Not Active”.
For the compound `CC[C@H](C)[C@H](NC(=O)C1CCCN1C[C@@H](O)[C@H](Cc1ccccc1)NC(=O)[C@H](CC(N)=O)NC(=O)c1ccc2ccccc2n1)C(=O)N[C@@H](Cc1ccccc1)C(=O)OC` (stereo partly drawn), affinity in test [2] was put at a Ki of 0.4 nM.
Consider `CC[C@H](C)[C@H](NC(=O)C1CCCN1C[C@@H](O)[C@H](Cc1ccccc1)NC(=O)[C@H](CC(N)=O)NC(=O)OCc1ccccc1)C(=O)N[C@@H](Cc1ccc2ccccc2c1)C(=O)OC` (stereo partly drawn), for which, in test [2], the inhibition constant Ki was found to be 1.9 nM.
In turn, `CC[C@H](C)[C@H](NC(=O)C1CCCN1C[C@@H](O)[C@H](Cc1ccccc1)NC(=O)[C@H](CC(N)=O)NC(=O)[C@H](CC(C)C)NC(=O)[C@H](CO)NC(C)=O)C(=O)N[C@@H](CCc1ccccc1)C(=O)OC` (stereo partly drawn) (Ac-SLN[Pheψ(R-CHOHCH2N)ξPro]I[hPhe]-OMe) returned an inhibitory constant (Ki) in test [2] of 1.26 nM.
Turning to `CC[C@H](C)[C@H](NC(=O)C1CCCN1C[C@@H](O)[C@H](Cc1ccccc1)NC(=O)[C@H](CC(N)=O)NC(=O)[C@H](Cc1ccc(-c2ccccc2)cc1)NC(=O)OC(C)(C)C)C(=O)N[C@H](C(=O)OC)C(C)C` (stereo partly drawn) (Boc-[Bip]N[Pheψ(R-CHOHCH2N)ξPro]IV-OMe), in test [2], the affinity corresponds to a Ki of 14 nM.
Regarding `CC[C@H](C)[C@H](NC(=O)C1CCCN1C[C@@H](O)[C@H](Cc1ccccc1)NC(=O)[C@H](CC(N)=O)NC(=O)OCc1ccccc1)C(=O)N[C@H](C(=O)OC)C(C)C` (stereo partly drawn), the affinity in test [2], expressed as Ki, was 9.7 nM.
In test [1], `CC[C@H](C)[C@H](NC(=O)C1CCCN1C[C@@H](O)[C@H](Cc1ccccc1)NC(=O)[C@H](CC(N)=O)NC(=O)c1ccc2ccccc2n1)C(=O)NCCc1ccccn1` (stereo partly drawn) had an EC50 of 0.19 µg/mL (≈ 0.248 µM). For the same compound, the affinity in test [2] corresponds to a Ki of 13 nM. The half-inhibitory concentration (IC50) in test [3] was 4000 nM.
As to `CC[C@H](C)[C@H](NC(=O)C1CCCN1C[C@@H](O)[C@H](Cc1ccccc1)NC(=O)[C@H](CC(N)=O)NC(=O)[C@H](CC(C)C)NC(=O)[C@H](CO)NC(C)=O)C(=O)N[C@@H](Cc1c[nH]c2ccccc12)C(=O)OC` (stereo partly drawn) (Ac-SLN[Pheψ(R-CHOHCH2N)ξPro]IW-OMe), in test [2], the Ki came to 3.6 nM.
In turn, `CC[C@H](C)[C@H](NC(=O)[C@@H]1CCCN1C[C@@H](O)[C@H](Cc1ccccc1)NC(=O)[C@H](CC(N)=O)NC(=O)[C@H](CC(C)C)NC(=O)[C@H](CO)NC(C)=O)C(=O)N[C@H](C(=O)OC)C(C)C` (Ac-SLN[Pheψ(R-CH(OH)CH2N)Pro]IV-OMe) had an inhibition constant Ki in test [2] of 0.24 nM. Against the preceding compound, the Ki is about 15-fold lower.
The same measure, in the same setting: the figure for `CC[C@H](C)[C@H](NC(=O)C1CCCN1C[C@@H](O)[C@H](Cc1ccccc1)NC(=O)[C@H](CC(N)=O)NC(=O)[C@H](CC(C)C)NC(=O)OC(C)(C)C)C(=O)N[C@H](C(=O)OC)C(C)C` (stereo partly drawn) (Boc-LN[Pheψ(R-CHOHCH2N)ξPro]IV-OMe) is 66 nM; for `CC[C@H](C)[C@H](NC(=O)C1CCCN1C[C@@H](O)[C@H](Cc1ccccc1)NC(=O)[C@H](CC(N)=O)NC(=O)c1ccc2ccccc2n1)C(=O)N[C@@H](Cc1ccc2ccccc2c1)C(=O)OC` (stereo partly drawn) it is 0.5 nM.
As for `CC[C@H](C)[C@H](NC(=O)C1CCCN1C[C@@H](O)[C@H](Cc1ccccc1)NC(=O)[C@H](CC(N)=O)NC(=O)OCc1ccccc1)C(=O)NCCc1ccccn1` (stereo partly drawn), in test [2], the inhibition constant (Ki) was determined as 71 nM.
On to `CC[C@H](C)[C@H](NC(=O)C1CCCN1C[C@@H](O)[C@H](Cc1ccccc1)NC(=O)[C@H](CC(N)=O)NC(=O)[C@H](Cc1ccc2ccccc2c1)NC(=O)OC(C)(C)C)C(=O)N[C@H](C(=O)OC)C(C)C` (stereo partly drawn) (Boc-[2Nal]N[Pheψ(R-CHOHCH2N)ξPro]IV-OMe), for which affinity in test [2] was put at a Ki of 7.8 nM.
The same measure, in the same setting: the result for `CC[C@H](C)[C@H](NC(=O)C1CCCN1C[C@@H](O)[C@H](Cc1ccccc1)NC(=O)[C@H](CC(N)=O)NC(=O)[C@H](CCc1ccccc1)NC(=O)OC(C)(C)C)C(=O)N[C@H](C(=O)OC)C(C)C` (stereo partly drawn) (Boc-[hPhe]N[Pheψ(R-CHOHCH2N)ξPro]IV-OMe) reads 20 nM.

Values taken from ChEMBL document CHEMBL1125316, “New hydroxyethylamine HIV protease inhibitors that suppress viral replication” (J Med Chem, 1992).
